# Bioassay records: PubChem, Sanford-Burnham Center for Chemical Genomics
# Most compounds without a hit are left out; they make up all but 3% or so of the library.
# SENP7 inh – SENP7 protease inhibition; Q9BQF6; recombinant SENP7, Z-RLRGG-aminoluciferin luminescence, 40 min; inhibition, % at 5 µM; hit rate 1.5% among 330,000;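 active = inhibition above about 50% at the single test dose, limit read from the data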;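 note: plate controls were DMSO with enzyme for no effect and no enzyme buffer wells for full effect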
# SENP8 block-1 – inhibitors of human SENP8 protease; recombinant SENP8, Nedd8 substrate fluorescence; inhibition, % at 20 µM; hit rate 0.64% among 360,000; in the data active = inhibition mostly above about 40%, no sharp cut-off; inactive = mostly below about 27%
# UBC13 polyUb – human UBC13 polyubiquitination inhibition; P61088; UBC13 polyubiquitin chain formation, TR-FRET; inhibition, % at 20 µM; hit rate 0.47% among 330,000; AID 485273; in the data active = inhibition above about 45%, passing the limit was not always enough
# Apaf1 inhib – human Apaf-1 inhibition; O14727; hit rate 0.71% among 330,000; inhibition, % at 20 µM; reconstituted apoptosome caspase-3 activity, DEVD-Rh110 fluorescence; active = inhibition of at least 40% at 20 µM;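 note: plate controls were DMSO wells for no effect and DEVD-CHO caspase inhibitor wells for full effect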
#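 Assay system: Apoptosome proteins | Medium: pH 7.5 Hepes buffer with CHAPS, BSA, DTT | Also added: Cytochrome c and DEVD-Rh110 substrate | Times: 30 min plus 50 min, RT | Detection: Rhodamine 110 fluorescence at Ex 480/Em 540 nm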
# SENP6 block – blocks the human protease SENP6; Recombinant SENP6 catalytic domain, aminoluciferin luminescence; inhibition, % at 10 µM; hit rate 1.8% among 330,000; AID 2599;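 active = inhibition above about 50% at the single tested dose, limit read from the data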;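 note: plate controls were DMSO wells with enzyme for no effect and DMSO wells lacking enzyme for full effect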
# SENP8 block-2 – inhibitors of human SENP8 protease; inhibition, % at 10 µM; Q96LD8; hit rate 1.2% among 330,000; purified SENP8, Z-RLRGG-aminoluciferin cleavage, luminescence; in the data active = inhibition above about 50%
# SENP8 conf – confirmation of human SENP8 protease inhibitors; inhibition, % at 12.5 µM; Recombinant SENP8, Z-RLRGG-aminoluciferin luminescence, 60 min; hit rate 40% among 6,200; AID 488912; shares compounds with SENP7 inh;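 active = mean inhibition across replicates above about 50%, limit read from the data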
# SENP6 confirm – human SENP6 inhibition, confirmed; shares compounds with SENP7 inh; recombinant SENP6, Z-RLRGG-aminoluciferin luminescence; inhibition, % at 12.5 µM; hit rate 58% among 6,200
# SENP7 conf – human SENP7 inhibition, confirmed; AID 488917; recombinant SENP7, Z-RLRGG-aminoluciferin luminescence, 40 min; shares compounds with SENP7 inh; inhibition, % at 12.5 µM; hit rate 69% among 6,200
# Casp3 SENP sel – caspase-3 inhibition (SENP selectivity assay) | shares compounds with SENP7 inh | purified caspase-3, Z-DEVD-aminoluciferin luminescence, 60 min | inhibition, % at 12.5 µM | hit rate 60% among 6,200 | AID 488918;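 active = mean inhibition above about 50%, limit read from the data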;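 note: plate controls were enzyme with DMSO for no effect and wells without caspase-3 for full effect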
# Luc interf – interferes with luciferase luminescence in SENP counter-screen. shares compounds with SENP7 inh. Pre-incubated SENP8/Z-RLRGG-aminoluciferin, luciferase luminescence interference. inhibition, % at 12.5 µM. hit rate 39% among 6,200;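 active = mean inhibition above about 50% when retested at one dose, limit read from the data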;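 note: plate controls were DMSO wells with completed reaction for no effect and substrate without enzyme for full effect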
# * hit, by the source's call; i = inactive; / = no result shown.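 Rule for the calls, unless noted: active = mean inhibition above about 50% in the one-dose retest (limit read from the data); inactive = the rest.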
SMILES,SENP7 inh,SENP8 block-1,UBC13 polyUb,Apaf1 inhib,SENP6 block,SENP8 block-2,SENP8 conf,SENP6 confirm,SENP7 conf,Casp3 SENP sel,Luc interf
O=[N+]([O-])c1ccc(/C=N/n2cnc3ccccc32)s1,34,36,-13,13,73*,2,15,25,16,2,0
COc1ccc(/C=C2\Cc3ccccc3C2=O)cc1OC,/,-310,/,/,/,/,/,/,/,/,/
Cc1ccc(/C=N/OC(=O)c2nn(C)cc2Cl)cc1,66*,8,3,-3,66*,50*,-5,21,62*,34,49
Cc1cc(=O)[nH]c(N=N/C(=N/Nc2ccc(O)cc2)c2ccccc2)n1,17,11,-288,9,61*,38,17,15,14,46,8
O=C1N(c2ccccc2)C(c2ccccc2)C12CCCCC2 (centres undefined),9,3,/,18,/,/,/,/,/,/,/
CC(C)CCN1C(=O)c2ccc(C(=O)Nc3ccc(O)cc3C(=O)O)cc2C1=O,-8,3,-6,16,-10,-3,/,/,/,/,/
Cc1cc(C(=O)O/N=C(\N)c2ccncc2)ccc1[N+](=O)[O-],57*,23,1,-11,37,18,8,6,38,43,26
CC[C@H](C)[C@@H]1NC(=O)c2cc([N+](=O)[O-])cc(I)c2NCC[C@@H](C(N)=O)NC(=O)[C@H](CCCN=C(N)N)NC1=O,-14,/,23,26,-16,-9,/,/,/,/,/
Cc1ccc(Nc2nc(-c3cccnc3)cs2)cc1C,58*,4,-8,15,74*,55*,10,68*,88*,36,13
COc1cc(/C=N/O)ccc1OCc1ccc(C(=O)O)cc1,100*,15,-16,12,97*,96*,97*,100*,104*,98*,99*
COC(=O)C1=C(C)N(Cc2ccccc2)C(=NCc2ccco2)N[C@H]1c1cccc(F)c1,-1,-34,30,38,0,-3,/,/,/,/,/
COc1ccc(OC)c(NC(=O)C(=O)N/N=C/c2ccccc2[N+](=O)[O-])c1,92*,16,-3,-7,-7,-4,7,8,7,4,3
COc1ccc(CCN=Cc2c(C)[nH]n(-c3ccc([N+](=O)[O-])cc3)c2=O)cc1OC,4,13,8,-3,23,5,/,/,/,/,/
CCN(C(=O)COc1ccc(C(C)=O)cc1)c1cccc2ccccc12,-9,10,-4,16,-9,-10,/,/,/,/,/
Fc1ccc(-c2nc(-c3cnccn3)no2)c(Cl)c1,85*,13,1,1,88*,81*,85*,85*,96*,94*,50
N#CC(Cc1ccc(OC(F)F)cc1)c1nc2ccccc2[nH]1 (centres undefined),64*,-22,10,6,93*,80*,92*,91*,100*,88*,91*
O=C(Nc1ccccn1)c1onc2c1CCCC2,94*,10,-5,3,87*,84*,9,90*,100*,95*,83*
COCCN1Cc2c(sc(C)c2C)N(C(=O)c2ccccc2)C1,5,-246,3,-2,51*,29,4,1,32,30,49
CCOC(=O)C1CCN(Cc2ccc(O)c(OC)c2)CC1,12,10,-3,-6,96*,2,6,0,-2,-2,-1
CCOc1ccc(C(C)=O)cc1CN1C(=O)NC(C)(C2CC2)C1=O (centres undefined),-7,12,-6,0,3,-11,/,/,/,/,/
COc1ccc(Oc2ccc(C(F)(F)F)cc2N)cc1,8,15,2,7,2,2,/,/,/,/,/
Cc1sc(NC(=O)c2ccc(Cl)s2)c(C(N)=O)c1C,52*,-50,13,-12,60*,1,-2,-2,5,28,5
CN(C)/C=C1\C(=O)N(c2ccc([N+](=O)[O-])cc2)N=C1c1ccccc1,97*,62*,-32,13,98*,95*,98*,99*,103*,95*,97*
N#Cc1c(/N=C/c2cccs2)sc2c1CCCCC2,97*,28,1,24,76*,92*,91*,94*,96*,87*,48
CN1CCc2c(sc(NC(=O)CS(=O)(=O)c3ccccc3)c2C(N)=O)C1,8,-17,-7,-13,-11,-3,/,/,/,/,/
SMILES,SENP7 inh,SENP8 block-1,UBC13 polyUb,Apaf1 inhib,SENP6 block,SENP8 block-2,SENP8 conf,SENP6 confirm,SENP7 conf,Casp3 SENP sel,Luc interf
CC(C)(C)c1ccc(C(=O)NCC(=O)O)cc1,6,14,2,8,9,-2,/,/,/,/,/
CCN(CC)CC(=O)Nc1nc(-c2ccc(Cl)cc2)cs1,-9,20,10,1,1,-11,/,/,/,/,/
CCOc1ccc(/C=C/C2=NNC(=O)CC2)cc1,74*,-5,-29,7,70*,55*,-24,52*,88*,86*,68*
COc1cccc(NC(=O)c2nnn(CCc3ccccc3)c2N)c1,76*,2,-6,8,72*,64*,76*,75*,93*,75*,62*
Nc1ccc2nc(-c3ccccc3)sc2c1,98*,-289,17,3,98*,96*,98*,100*,103*,98*,97*
CCCCN1CC(N2CCN(Cc3ccccc3)CC2)CS1(=O)=O (centres undefined),/,12,/,/,/,/,/,/,/,/,/
Cc1ccnc(NC(=O)CCC(=O)c2cccs2)c1,56*,-31,-8,11,87*,75*,92*,91*,99*,95*,91*
CCOC(=O)CSc1ccc(-c2nc3ccccc3[nH]2)cn1,15,i,-14,17,27,-4,/,/,/,/,/
O=C(CSc1nc2ccccc2o1)c1ccccc1,71*,12,3,2,67*,46,68*,69*,85*,61*,62*
COc1ccc(OC)c(C2=NS(=O)(=O)N(C)C(C(=O)N3CCC4(CC3)OCCO4)=C2)c1,-2,10,-12,1,-8,2,/,/,/,/,/
COc1cc(OC)cc(C(=O)Nc2ccc3nc4n(c(=O)c3c2)CCCCC4)c1,83*,3,3,2,81*,80*,87*,86*,98*,88*,55*
Cc1cnc(NC(=O)c2cc3c(s2)CCCC3)s1,85*,-86,12,18,88*,81*,88*,88*,97*,79*,56*
